Assay results from ChEMBL document CHEMBL4152188, “Design, synthesis and biological evaluation of C(4) substituted monobactams as antibacterial agents against multidrug-resistant Gram-negative bacteria” (Eur J Med Chem, 2018).
Converted amounts (≈) assume the structure as drawn.

Legend:
Type in all cases: functional
Klebsiella pneumoniae [1] = test: Antibacterial activity against KPC-2 producing Klebsiella pneumoniae isolate 209632 after 18 hrs by CLSI broth microdilution method; settings: isolate 209632, 18 h
Pseudomonas aeruginosa [2] = test: Antibacterial activity against IMP-4 producing Pseudomonas aeruginosa isolate 207272 after 18 hrs in presence of BPL by CLSI broth microdilution method; settings: isolate 207272, 18 h
Procedure, shortened: (§1)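 CLSI broth microdilution against clinical isolates (ESBL E. coli, KPC-2 MDR K. pneumoniae, IMP-4 MDR P. aeruginosa; five per species). Iron limitation: Mueller-Hinton broth supplemented with 16 mg/liter 2,2'-bipyridyl to complex iron and induce iron uptake systems. Read-out: MIC.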

Klebsiella pneumoniae [3] = test: Antibacterial activity against KPC-2 producing Klebsiella pneumoniae isolate 212423 after 18 hrs in presence of BPL by CLSI broth microdilution method; settings: isolate 212423, 18 h; procedure, shortened: as §1
Pseudomonas aeruginosa [4] = test: Antibacterial activity against IMP-4 producing Pseudomonas aeruginosa isolate 209471 after 18 hrs in presence of BPL by CLSI broth microdilution method; settings: isolate 209471, 18 h; procedure, shortened: as §1
Klebsiella pneumoniae [5] = test: Antibacterial activity against KPC-2 producing Klebsiella pneumoniae isolate 209735 after 18 hrs in presence of BPL by CLSI broth microdilution method; settings: isolate 209735, 18 h; procedure, shortened: as §1
Klebsiella pneumoniae [6] = test: Antibacterial activity against KPC-2 producing Klebsiella pneumoniae isolate 209632 after 18 hrs in presence of BPL by CLSI broth microdilution method; settings: isolate 209632, 18 h; procedure, shortened: as §1
Escherichia coli [7] = test: Antibacterial activity against extended-spectrum beta-lactamase producing Escherichia coli isolate 209285 after 18 hrs by CLSI broth microdilution method; settings: isolate 209285, 18 h
Klebsiella pneumoniae [8] = test: Antibacterial activity against KPC-2 producing Klebsiella pneumoniae isolate 212423 after 18 hrs by CLSI broth microdilution method; settings: isolate 212423, 18 h
Klebsiella pneumoniae [9] = test: Selectivity index, ratio of MIC for against KPC-2 producing Klebsiella pneumoniae isolate 212423 to MIC for against KPC-2 producing Klebsiella pneumoniae isolate 212423 in presence of BPL
Pseudomonas aeruginosa [10] = test: Antibacterial activity against IMP-4 producing Pseudomonas aeruginosa isolate 208247 after 18 hrs by CLSI broth microdilution method; settings: isolate 208247, 18 h
Escherichia coli [11] = test: Antibacterial activity against Escherichia coli isolate 210737 after 18 hrs by CLSI broth microdilution method; settings: isolate 210737, 18 h
Escherichia coli [12] = test: Antibacterial activity against extended-spectrum beta-lactamase producing Escherichia coli isolate 212648 after 18 hrs in presence of BPL by CLSI broth microdilution method; settings: isolate 212648, 18 h; procedure, shortened: as §1
Escherichia coli [13] = test: Antibacterial activity against extended-spectrum beta-lactamase producing Escherichia coli isolate 208687 after 18 hrs by CLSI broth microdilution method; settings: isolate 208687, 18 h
Klebsiella pneumoniae [14] = test: Selectivity index, ratio of MIC for against KPC-2 producing Klebsiella pneumoniae isolate 209735 to MIC for against KPC-2 producing Klebsiella pneumoniae isolate 209735 in presence of BPL
Pseudomonas aeruginosa [15] = test: Antibacterial activity against IMP-4 producing Pseudomonas aeruginosa isolate 209321 after 18 hrs in presence of BPL by CLSI broth microdilution method; settings: isolate 209321, 18 h; procedure, shortened: as §1
Klebsiella pneumoniae [16] = test: Selectivity index, ratio of MIC for against KPC-2 producing Klebsiella pneumoniae isolate 212229 to MIC for against KPC-2 producing Klebsiella pneumoniae isolate 212229 in presence of BPL
Klebsiella pneumoniae [17] = test: Antibacterial activity against KPC-2 producing Klebsiella pneumoniae isolate 209735 after 18 hrs by CLSI broth microdilution method; settings: isolate 209735, 18 h
Klebsiella pneumoniae [18] = test: Antibacterial activity against KPC-2 producing Klebsiella pneumoniae isolate 212232 after 18 hrs by CLSI broth microdilution method; settings: isolate 212232, 18 h
Escherichia coli [19] = test: Antibacterial activity against Escherichia coli isolate 210737 after 18 hrs in presence of BPL by CLSI broth microdilution method; settings: isolate 210737, 18 h; procedure, shortened: as §1
Pseudomonas aeruginosa [20] = test: Antibacterial activity against IMP-4 producing Pseudomonas aeruginosa isolate 212886 after 18 hrs by CLSI broth microdilution method; settings: isolate 212886, 18 h
Pseudomonas aeruginosa [21] = test: Antibacterial activity against IMP-4 producing Pseudomonas aeruginosa isolate 209471 after 18 hrs by CLSI broth microdilution method; settings: isolate 209471, 18 h
Pseudomonas aeruginosa [22] = test: Antibacterial activity against IMP-4 producing Pseudomonas aeruginosa isolate 208247 after 18 hrs in presence of BPL by CLSI broth microdilution method; settings: isolate 208247, 18 h; procedure, shortened: as §1
Escherichia coli [23] = test: Antibacterial activity against extended-spectrum beta-lactamase producing Escherichia coli isolate 106342 after 18 hrs in presence of BPL by CLSI broth microdilution method; settings: isolate 106342, 18 h; procedure, shortened: as §1
Escherichia coli [24] = test: Antibacterial activity against extended-spectrum beta-lactamase producing Escherichia coli isolate 208687 after 18 hrs in presence of BPL by CLSI broth microdilution method; settings: isolate 208687, 18 h; procedure, shortened: as §1
Klebsiella pneumoniae [25] = test: Selectivity index, ratio of MIC for against KPC-2 producing Klebsiella pneumoniae isolate 209632 to MIC for against KPC-2 producing Klebsiella pneumoniae isolate 209632 in presence of BPL
Escherichia coli [26] = test: Antibacterial activity against extended-spectrum beta-lactamase producing Escherichia coli isolate 209285 after 18 hrs in presence of BPL by CLSI broth microdilution method; settings: isolate 209285, 18 h; procedure, shortened: as §1
Escherichia coli [27] = test: Antibacterial activity against extended-spectrum beta-lactamase producing Escherichia coli isolate 212648 after 18 hrs by CLSI broth microdilution method; settings: isolate 212648, 18 h
Pseudomonas aeruginosa [28] = test: Antibacterial activity against IMP-4 producing Pseudomonas aeruginosa isolate 212886 after 18 hrs in presence of BPL by CLSI broth microdilution method; settings: isolate 212886, 18 h; procedure, shortened: as §1
Pseudomonas aeruginosa [29] = test: Antibacterial activity against IMP-4 producing Pseudomonas aeruginosa isolate 209321 after 18 hrs by CLSI broth microdilution method; settings: isolate 209321, 18 h
Klebsiella pneumoniae [30] = test: Antibacterial activity against KPC-2 producing Klebsiella pneumoniae isolate 212229 after 18 hrs by CLSI broth microdilution method; settings: isolate 212229, 18 h
Pseudomonas aeruginosa [31] = test: Antibacterial activity against IMP-4 producing Pseudomonas aeruginosa isolate 207272 after 18 hrs by CLSI broth microdilution method; settings: isolate 207272, 18 h
Klebsiella pneumoniae [32] = test: Antibacterial activity against KPC-2 producing Klebsiella pneumoniae isolate 212229 after 18 hrs in presence of BPL by CLSI broth microdilution method; settings: isolate 212229, 18 h; procedure, shortened: as §1
Escherichia coli [33] = test: Antibacterial activity against extended-spectrum beta-lactamase producing Escherichia coli isolate 106342 after 18 hrs by CLSI broth microdilution method; settings: isolate 106342, 18 h
Klebsiella pneumoniae [34] = test: Selectivity index, ratio of MIC for against KPC-2 producing Klebsiella pneumoniae isolate 212232 to MIC for against KPC-2 producing Klebsiella pneumoniae isolate 212232 in presence of BPL
Klebsiella pneumoniae [35] = test: Antibacterial activity against KPC-2 producing Klebsiella pneumoniae isolate 212232 after 18 hrs in presence of BPL by CLSI broth microdilution method; settings: isolate 212232, 18 h; procedure, shortened: as §1

SMILES: CC(C)C(O/N=C(\C(=O)NC1C(=O)N(S(=O)(=O)O)C1(CF)CF)c1csc(N)n1)c1cc(=O)c(O)cn1O (centres undefined)
- MIC (Klebsiella pneumoniae [1]): > 64 µg/mL
- MIC (Pseudomonas aeruginosa [2]): > 64 µg/mL
- MIC (Klebsiella pneumoniae [3]): > 64 µg/mL
- MIC (Pseudomonas aeruginosa [4]): > 64 µg/mL
- MIC (Klebsiella pneumoniae [5]): > 64 µg/mL
- MIC (Klebsiella pneumoniae [6]): > 64 µg/mL
- MIC (Escherichia coli [7]): > 64 µg/mL
- MIC (Klebsiella pneumoniae [8]): > 64 µg/mL
- Selectivity Index (Klebsiella pneumoniae [9]): 8
- MIC (Pseudomonas aeruginosa [10]): > 64 µg/mL
- MIC (Escherichia coli [11]): > 64 µg/mL
- MIC (Escherichia coli [12]): > 64 µg/mL
- MIC (Escherichia coli [13]): > 64 µg/mL
- Selectivity Index (Klebsiella pneumoniae [14]): 8
- MIC (Pseudomonas aeruginosa [15]): > 64 µg/mL
- Selectivity Index (Klebsiella pneumoniae [16]): 8
- MIC (Klebsiella pneumoniae [17]): > 64 µg/mL
- MIC (Klebsiella pneumoniae [18]): 32 µg/mL (≈ 55.1 µM)
- MIC (Escherichia coli [19]): > 64 µg/mL
- MIC (Pseudomonas aeruginosa [20]): > 64 µg/mL
- MIC (Pseudomonas aeruginosa [21]): > 64 µg/mL
- MIC (Pseudomonas aeruginosa [22]): 64 µg/mL
- MIC (Escherichia coli [23]): > 64 µg/mL
- MIC (Escherichia coli [24]): > 64 µg/mL
- Selectivity Index (Klebsiella pneumoniae [25]): 8
- MIC (Escherichia coli [26]): > 64 µg/mL
- MIC (Escherichia coli [27]): > 64 µg/mL
- MIC (Pseudomonas aeruginosa [28]): > 64 µg/mL
- MIC (Pseudomonas aeruginosa [29]): > 64 µg/mL
- MIC (Klebsiella pneumoniae [30]): > 64 µg/mL
- MIC (Pseudomonas aeruginosa [31]): > 64 µg/mL
- MIC (Klebsiella pneumoniae [32]): > 64 µg/mL
- MIC (Escherichia coli [33]): > 64 µg/mL
- Selectivity Index (Klebsiella pneumoniae [34]): 8
- MIC (Klebsiella pneumoniae [35]): 4 µg/mL

SMILES: C[C@@H](O)[C@H]1C(=O)N2C(C(=O)O)=C(S[C@@H]3CN[C@H](C(=O)N(C)C)C3)[C@H](C)[C@H]12 [MEROPENEM]
- MIC (Escherichia coli [7]): 1 µg/mL (≈ 2.61 µM)
- MIC (Pseudomonas aeruginosa [10]): 32 µg/mL (≈ 83.4 µM)
- MIC (Escherichia coli [11]): 0.125 µg/mL (≈ 0.326 µM)
- MIC (Escherichia coli [13]): 0.125 µg/mL (≈ 0.326 µM)
- MIC (Klebsiella pneumoniae [18]): > 64 µg/mL
- MIC (Pseudomonas aeruginosa [21]): 32 µg/mL (≈ 83.4 µM)
- MIC (Escherichia coli [27]): 8 µg/mL (≈ 20.9 µM)
- MIC (Klebsiella pneumoniae [30]): > 64 µg/mL
- MIC (Escherichia coli [33]): 8 µg/mL (≈ 20.9 µM)
